In PubChem BioAssay:
Active and inactive are the calls of the source.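 Rule for the calls, unless noted: active = visual image review flags a hit and inhibition of aggregation exceeds 20%; inconclusive = visual hit but inhibition at or below 20%; inactive = no hit on visual image review.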

Columns and labels:
[1] = inhibitors of TNFa-induced NFkB p65 translocation, primary screen, imaging, HUVEC, MLSMR starter and 10KST1 sets (AID 438;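 active = inhibition above 20% together with a positive visual image hit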;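 note: compound added about 3h40 before a 20 min TNFalpha stimulation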;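 for inhibition: signal is the nuclear over cytoplasmic p65 intensity ratio per well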); settings: HUVEC TNFa-induced p65 nuclear translocation; cell count: measured here: nuclei count (cytotoxicity indicator), at 2.08 µM; inhibition: at 2 µM, stronger effect = higher value, 0% TNFa-plus-vehicle, 100% no-TNFa wells
[2] = reduction of polyQ htt aggregates in cells – imaging, exon1htt(103Q)mCFP cells, high-content imaging, primary screen (AID 483); settings: exon1htt(103Q)mCFP cell line, aggregate imaging, at 2 µM; inhibition of aggregation: stronger effect = higher value; nuclei count: measured here: cell count, toxicity;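 note: compound exposure lasted 3 days before fixation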;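 for nuclei count: percent of the per-plate median nuclei count of sample wells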
[3] = endothelial E-selectin expression blockers – imaging, HUVEC, immunofluorescence, MLSMR starter and 10KST1 sets, primary screen (AID 487;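 active = visually confirmed hit in the image check and inhibition above 20%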;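 for inhibition: signal is fraction of cell area covered by stained E-selectin grains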;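 for nuclei count: 100% = median nuclei count of all wells on the same plate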); settings: HUVEC TNFalpha-induced E-selectin immunofluorescence imaging, at 2 µM; inhibition: stronger effect = higher value; nuclei count: measured here: cell number, toxicity
[4] = biological target: Voltage-gated potassium channel subunit beta-2 (Rattus norvegicus) (UniProt P62483); test: inhibitors of rat Kvbeta2 reductase activity – biochemical, NADPH fluorescence, primary screen (AID 622;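 active = fluorescence slope higher than the sample average by over 3 SD, cut at about -0.22 in these data, passing the limit was not always enough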;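 note: slope of raw intensity against log time taken from 70 to 1610 s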); settings: recombinant KvBeta, 4-cyanobenzaldehyde reduction, at 10 µM, stronger effect = higher value
Voltage-gated potassium channel subunit beta-2 (Rattus norvegicus), sequence (P62483 whole entry, looked up): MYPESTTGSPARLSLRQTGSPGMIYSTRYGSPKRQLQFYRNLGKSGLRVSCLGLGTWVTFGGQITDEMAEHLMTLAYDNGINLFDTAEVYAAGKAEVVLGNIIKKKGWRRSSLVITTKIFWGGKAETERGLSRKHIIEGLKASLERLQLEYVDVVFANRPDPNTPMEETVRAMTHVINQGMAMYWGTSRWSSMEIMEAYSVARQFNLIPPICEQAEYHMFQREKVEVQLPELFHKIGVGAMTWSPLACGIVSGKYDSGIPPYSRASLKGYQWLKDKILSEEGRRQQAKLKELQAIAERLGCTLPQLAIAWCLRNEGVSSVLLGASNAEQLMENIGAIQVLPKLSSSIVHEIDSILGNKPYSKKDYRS

[5] = biological target: Voltage-gated potassium channel subunit beta-2 (Rattus norvegicus) (UniProt P62483); test: enhancers of rat Kvbeta2 NADPH turnover – biochemical, NADPH fluorescence, primary screen (AID 623;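 active = NADPH fluorescence slope more negative than the mean of all samples by about 3 SD, 99.7% confidence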;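 note: fluorescence intensity change per second fitted from 20 to 320 s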); settings: Recombinant KvBeta, NADPH fluorescence decrease slope, 10 min; at 10 µM; stronger effect = lower value
[6] = biological target: Alpha-2C adrenergic receptor (Homo sapiens) (UniProt P18825); test: compounds altering alpha2C-coupled GIRK flux – cell-based, HEK293 alpha2C/GIRK1/2, thallium flux, primary screen (AID 624;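 active = fluorescence slope after compound addition differing from the mean of all screened samples at 99.7% confidence, in either direction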;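 note: slope of fluorescence ratio to pre-addition baseline per second over 15 to 24 s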); settings: thallium flux BTC fluorescence, at 10 µM, actives lie on both sides
Alpha-2C adrenergic receptor (Homo sapiens), sequence (P18825 whole entry, looked up): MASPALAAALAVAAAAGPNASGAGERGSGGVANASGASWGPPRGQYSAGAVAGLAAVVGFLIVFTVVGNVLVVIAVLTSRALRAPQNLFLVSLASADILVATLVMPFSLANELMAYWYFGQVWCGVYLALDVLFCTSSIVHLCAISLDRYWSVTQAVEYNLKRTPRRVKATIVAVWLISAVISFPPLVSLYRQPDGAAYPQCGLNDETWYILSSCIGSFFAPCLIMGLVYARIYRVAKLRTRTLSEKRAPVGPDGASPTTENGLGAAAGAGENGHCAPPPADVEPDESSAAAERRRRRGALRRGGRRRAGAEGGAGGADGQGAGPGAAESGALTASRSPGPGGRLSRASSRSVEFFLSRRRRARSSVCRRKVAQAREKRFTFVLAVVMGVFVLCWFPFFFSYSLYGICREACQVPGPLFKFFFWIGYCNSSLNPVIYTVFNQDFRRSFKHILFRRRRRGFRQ

[7] = inhibitors of larval lipid processing in zebrafish, primary screen, whole organism, PED6 fluorescence, gall bladder and intestine (AID 686;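 active = a full or partial loss of lipid-probe fluorescence in the fish gall bladder, intestine or both, judged by eye; inactive = no fluorescence loss, or compound toxic to the fish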;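 note: larvae 5 to 7 days old with five fish per well; signal comes from phospholipase A2 cleavage of quenched PED6 carried via bile; overnight exposure to compound and PED6 before scoring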); settings: Zebrafish larvae PED6 lipid processing, fluorescence scoring; screened at 20 µM (by protocol)
Summary of the method: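 system = live zebrafish larvae aged 5-7 days, whole organism | probe or stimulus = ingested quenched lipid PED6 at 100 nM | doses = 20 µM single dose | timing = overnight exposure | detection = fluorescence microscopy with visual scoring of gall bladder and intestine | read-out = visual per-well fluorescence inhibition score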

[8] = blockers of RIG-like receptor reporter activation – cell-based, Sendai virus stimulus, luciferase, 10K MLSCN set, TLR/RLR signaling modifier project, primary screen (AID 602276;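 active = inhibition at or above 50% at 10 µM; inactive = inhibition below 50%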;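 note: firefly luciferase from ISG56 promoter only with Renilla not read in this screen; 0% = Sendai virus plus DMSO and 100% = medium plus DMSO without virus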); settings: HEK293 RL24 IRF3 luciferase reporter, at 10 µM, stronger effect = higher value
[9] = TLR3 IRF3 reporter activation blockers – cell-based, poly I:C stimulus, luciferase, 10K MLSCN set, primary screen (AID 602277;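 active = inhibition of the reporter signal at or above 50%; inactive = inhibition below 50%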); settings: HEK293-TLR3 RL24 IRF3 luciferase reporter, at 10 µM, stronger effect = higher value

NC(=O)c1ccsc1NC(=O)COC(=O)Cc1ccsc1
246: cell count [1]
75.6%: nuclei count [3]
81%: nuclei count [2]
inactive: inhibition [1] -18.9% | inhibition of aggregation [2] 17.1% | inhibition [3] 26.2% | fluorescence slope [4] -0.453 | NADPH fluorescence slope [5] -4.6e-05 | slope [6] 0.00509 | outcome [7] | inhibition [8] 9.36% | inhibition [9] 10.7%

O=C(c1cccnc1)N1CCN(C(=O)c2ccccc2F)CC1
active: inhibition [9] 99.3%
114%: nuclei count [3]
inactive: inhibition [1] 1% | inhibition of aggregation [2] -7.4% | inhibition [3] -6% | fluorescence slope [4] -0.353 | NADPH fluorescence slope [5] -3.8e-05 | slope [6] 0.00512 | outcome [7] | inhibition [8] -1.4%
343: cell count [1]
97.7%: nuclei count [2]

COc1cc(C(=O)OCc2cc3ccccc3[nH]c2=O)cc(OC)c1OC
102%: nuclei count [3]
inactive: inhibition [1] -3.9% | inhibition of aggregation [2] -3.9% | inhibition [3] -38.9% | fluorescence slope [4] -0.356 | NADPH fluorescence slope [5] -4.1e-05 | slope [6] 0.00585 | outcome [7] | inhibition [8] 17.4% | inhibition [9] 18.2%
99.3%: nuclei count [2]
833: cell count [1]

Cc1csc(NC(=O)c2ccccc2C(=O)O)n1
inactive: inhibition [1] 9% | inhibition of aggregation [2] -16.7% | inhibition [3] -46.7% | fluorescence slope [4] -0.358 | NADPH fluorescence slope [5] -6.8e-05 | slope [6] 0.00549 | outcome [7] | inhibition [8] 5.94% | inhibition [9] 3.54%
418: cell count [1]
111%: nuclei count [2]
116%: nuclei count [3]

CC(C)OC(=O)c1cc(NC(=O)C2C3CCC(O3)C2C(=O)O)cc(C(=O)OC(C)C)c1 (stereo unspecified)
418: cell count [1]
inactive: inhibition [1] 4.2% | inhibition of aggregation [2] 7.3% | inhibition [3] -49.1% | fluorescence slope [4] -0.454 | NADPH fluorescence slope [5] -5.2e-05 | slope [6] 0.00511 | outcome [7] | inhibition [8] 20.3% | inhibition [9] 13.2%
113%: nuclei count [3]
108%: nuclei count [2]

O=C(O)COc1cccc(NC(=O)C2CCCO2)c1 (stereo unspecified)
308: cell count [1]
inactive: inhibition [1] -7% | inhibition of aggregation [2] 0.8% | inhibition [3] -14.3% | fluorescence slope [4] -0.471 | NADPH fluorescence slope [5] 1.1e-05 | slope [6] 0.00558 | outcome [7] | inhibition [8] -6.85% | inhibition [9] -4.06%
90%: nuclei count [3]
97.2%: nuclei count [2]

CCC(=O)Oc1ccc(C/C(=N\O)c2ccc(O)cc2O)o1
95.9%: nuclei count [2]
115%: nuclei count [3]
inactive: inhibition [1] 1.5% | inhibition of aggregation [2] 24.3% | inhibition [3] -54.6% | fluorescence slope [4] -0.502 | NADPH fluorescence slope [5] 4.5e-05 | slope [6] 0.00444 | outcome [7] | inhibition [8] -8.2% | inhibition [9] -21.3%
405: cell count [1]

C=CCSc1nnc(-c2ccc(Cl)cc2Cl)o1
400: cell count [1]
inactive: inhibition [1] 0.2% | inhibition of aggregation [2] 16.3% | inhibition [3] 14.7% | fluorescence slope [4] -0.373 | NADPH fluorescence slope [5] -5.2e-05 | slope [6] 0.00563 | outcome [7] | inhibition [8] -1.24% | inhibition [9] -58.3%
88.4%: nuclei count [3]
84.8%: nuclei count [2]

CCn1c(SCC(=O)Nc2ccccc2N2CCCCC2)nc2c1c(=O)n(C)c(=O)n2C
inactive: inhibition [1] -5.6% | inhibition of aggregation [2] 19.9% | inhibition [3] -15.6% | fluorescence slope [4] -0.338 | NADPH fluorescence slope [5] -6.7e-05 | slope [6] 0.00404 | outcome [7] | inhibition [8] 16.1% | inhibition [9] 18.7%
89.4%: nuclei count [3]
490: cell count [1]
93.1%: nuclei count [2]

O=C(Nc1nnc(SCC(=O)N2CCCCC2)s1)C1CCCCC1
437: cell count [1]
inactive: inhibition [1] -3.4% | inhibition of aggregation [2] 1.9% | inhibition [3] -34.7% | fluorescence slope [4] -0.346 | NADPH fluorescence slope [5] -3.5e-05 | slope [6] 0.00464 | outcome [7] | inhibition [8] 9.52% | inhibition [9] 13.5%
99.2%: nuclei count [2]
118%: nuclei count [3]

CC(=O)/C(C[N+]1(C)CCCCC1)=N\O
inactive: inhibition [1] 12.1% | inhibition of aggregation [2] 17.4% | inhibition [3] 26.6% | fluorescence slope [4] -0.403 | NADPH fluorescence slope [5] -5.2e-05 | slope [6] 0.00495 | outcome [7] | inhibition [8] 8.76% | inhibition [9] 13.4%
566: cell count [1]
107%: nuclei count [2] | nuclei count [3]

Cc1cccc(NC(=O)CC2CCC2)c1
71.8%: nuclei count [3]
inactive: inhibition [1] -4.1% | inhibition of aggregation [2] 3% | inhibition [3] 40.7% | fluorescence slope [4] -0.435 | NADPH fluorescence slope [5] -2.3e-05 | slope [6] 0.00515 | outcome [7] | inhibition [8] 3.07% | inhibition [9] -0.215%
97.1%: nuclei count [2]
362: cell count [1]

COc1ccccc1OCCNC(=O)c1cccs1
333: cell count [1]
inactive: inhibition [1] 4.3% | inhibition of aggregation [2] 12.7% | inhibition [3] -31.8% | fluorescence slope [4] -0.383 | NADPH fluorescence slope [5] -5.1e-05 | slope [6] 0.00529 | outcome [7] | inhibition [8] -16% | inhibition [9] -43%
99%: nuclei count [3]
97.7%: nuclei count [2]
